# Legend:
# [1] = test system: A 172; assay: Inhibition of nitric oxide formation in human A172 cells; assay type: functional, cell-based
# Outline: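 Human A172 cells were stimulated with cytokines to induce NO formation, with compound present. Nitrite/NO produced was read with Griess reagent and IC50 determined.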
# [2] = biological target: Nitric oxide synthase, inducible (Homo sapiens, UniProt P35228); assay: Inhibition of tetracycline-induced iNOS expressed in SF9 cells
# Outline: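 SF9 cells transfected with iNOS in a tetracycline-inducible system, expression induced by tetracycline. NOS activity was measured as conversion of radiolabeled arginine to radiolabeled citrulline. IC50 was averaged over at least two separate experiments unless noted otherwise.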
# [3] = Volume of distribution at steady state in rat at 2 mg/kg, iv; assay type: ADME, organism-based; set-up: dose 2 mg/kg, route intravenous; details: in vivo, read-out: Vss
# Outline: (§1)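 Rat, intravenous dose of 2 mg/kg. Readouts were half-life, clearance, steady-state volume of distribution and AUC to infinity.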
# [4] = Bioavailability in rat at 10 mg/kg, po; assay type: ADME, organism-based; details: in vivo
# Outline: (§2)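 Rat, oral dose of 10 mg/kg. Readouts were Cmax, terminal half-life, AUC to infinity and oral bioavailability (%F).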
# [5] = Half life in rat at 10 mg/kg, po; assay type: ADME, organism-based; set-up: dose 10 mg/kg, route oral; details: in vivo; outline: as §2
# [6] = Half life in rat at 2 mg/kg, iv; assay type: ADME, organism-based; set-up: dose 2 mg/kg, route intravenous; details: in vivo; outline: as §1
# [7] = Metabolic stability in rat liver microsomes after 3 hrs; assay type: ADME, Microsome; details: read-out: Stability
# Outline: (§3)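 Compound incubated with rat, dog or human liver microsomes for 3 h. Stability was reported as percent parent remaining.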
# [8] = Clearance in rat at 2 mg/kg, iv; assay type: ADME, organism-based; set-up: dose 2 mg/kg, route intravenous; details: in vivo; outline: as §1
# [9] = test system: Rattus norvegicus; assay: AUC (infinity) in rat at 2 mg/kg, iv; assay type: ADME, organism-based, Plasma; set-up: time infinity, dose 2 mg/kg, route intravenous; details: in vivo; outline: as §1
# [10] = Metabolic stability in dog liver microsomes after 3 hrs; assay type: ADME, Canis lupus familiaris, Microsome; details: read-out: Stability; outline: as §3
# [11] = AUC (infinity) in rat at 10 mg/kg, po; assay type: ADME, organism-based; set-up: time infinity, dose 10 mg/kg, route oral; details: plasma; outline: as §2
# [12] = Cmax in rat at 10 mg/kg, po; assay type: ADME, organism-based; set-up: dose 10 mg/kg, route oral; details: in vivo; outline: as §2
# [13] = Metabolic stability in human liver microsomes after 3 hrs; assay type: ADME, Microsome; details: read-out: Stability; outline: as §3
# Nitric oxide synthase, inducible, sequence (P35228 whole entry): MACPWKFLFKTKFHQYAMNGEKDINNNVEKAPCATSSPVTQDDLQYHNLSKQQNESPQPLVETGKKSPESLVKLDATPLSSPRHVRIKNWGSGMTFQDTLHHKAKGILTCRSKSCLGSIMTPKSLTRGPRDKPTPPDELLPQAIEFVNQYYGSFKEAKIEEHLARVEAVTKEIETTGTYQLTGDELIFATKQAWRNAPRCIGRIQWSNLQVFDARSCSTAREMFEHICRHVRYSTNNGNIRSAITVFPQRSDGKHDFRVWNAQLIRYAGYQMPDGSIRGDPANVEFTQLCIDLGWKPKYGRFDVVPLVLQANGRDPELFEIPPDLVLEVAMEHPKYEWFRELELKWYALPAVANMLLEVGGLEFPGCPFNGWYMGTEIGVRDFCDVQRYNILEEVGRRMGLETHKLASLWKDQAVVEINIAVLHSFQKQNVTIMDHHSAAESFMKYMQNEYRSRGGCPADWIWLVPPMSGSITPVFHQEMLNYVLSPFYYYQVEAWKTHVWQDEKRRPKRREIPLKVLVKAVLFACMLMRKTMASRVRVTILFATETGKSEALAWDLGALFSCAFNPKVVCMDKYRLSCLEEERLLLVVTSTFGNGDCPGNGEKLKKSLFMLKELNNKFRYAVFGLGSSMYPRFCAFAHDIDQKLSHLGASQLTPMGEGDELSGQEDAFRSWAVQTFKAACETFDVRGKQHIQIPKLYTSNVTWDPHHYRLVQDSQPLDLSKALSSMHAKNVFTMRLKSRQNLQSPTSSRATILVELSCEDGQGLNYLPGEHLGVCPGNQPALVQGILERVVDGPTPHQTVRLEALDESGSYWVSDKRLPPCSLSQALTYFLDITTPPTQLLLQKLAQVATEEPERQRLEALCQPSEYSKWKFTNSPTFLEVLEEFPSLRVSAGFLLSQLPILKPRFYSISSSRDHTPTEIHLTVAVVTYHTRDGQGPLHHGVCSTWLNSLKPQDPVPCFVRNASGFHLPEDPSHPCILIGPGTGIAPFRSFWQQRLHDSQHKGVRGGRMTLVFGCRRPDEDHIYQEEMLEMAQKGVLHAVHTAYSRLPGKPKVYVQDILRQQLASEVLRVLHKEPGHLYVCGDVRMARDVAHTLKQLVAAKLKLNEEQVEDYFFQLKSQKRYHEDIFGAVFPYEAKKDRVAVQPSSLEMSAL
SMILES,IC50 [1] [nM],IC50 [2] [nM],further results
O=C(O)CN(CCOc1ccc(-n2ccnc2)cc1)Cc1ccc2c(c1)OCO2,> 10000,,
c1cn(-c2ccc(OCCN(Cc3ccc4c(c3)OCO4)Cc3ccc4c(c3)OCO4)cc2)cn1,1500,,
c1cn(-c2ccc(OC3CCCN(Cc4ccc5c(c4)OCO5)C3)cc2)cn1 (stereo unspecified),57,250,
c1cn(-c2ccc(O[C@H]3CCCN(Cc4ccc5c(c4)OCO5)C3)cc2)cn1,9,72,Vd [3]: 21 L/kg; bioavailability [4]: 100%; half-life [5]: 2.9 h; half-life [6]: 2.2 h; remaining at 3 h [7]: 47%; clearance [8]: 128 mL/min/kg; AUC [9]: 280 ng·h/mL; remaining at 3 h [10]: 89%; AUC(0-inf) [11]: 2600 ng·h/mL; Cmax [12]: 800 ng/mL; remaining at 3 h [13]: 31%
c1cn(-c2ccc(O[C@H]3CCN(Cc4ccc5c(c4)OCO5)C3)cc2)cn1,1600,,
c1cn(-c2ccc(NC3CCCN(Cc4ccc5c(c4)OCO5)C3)cc2)cn1 (stereo unspecified),10,120,
c1cn(-c2ccc(OCC3CCCN(Cc4ccc5c(c4)OCO5)C3)cc2)cn1 (stereo unspecified),> 10000,,
c1cn(-c2ccc(OCC3CCCCN3Cc3ccc4c(c3)OCO4)cc2)cn1 (stereo unspecified),100,2200,
c1cn(-c2ccc(OC3CCN(Cc4ccc5c(c4)OCO5)C3)cc2)cn1 (stereo unspecified),4200,,
c1cn(-c2ccc(OC3CCCCN(Cc4ccc5c(c4)OCO5)C3)cc2)cn1 (stereo unspecified),78,,
c1cn(-c2ccc(OC[C@H]3CCCN3Cc3ccc4c(c3)OCO4)cc2)cn1,250,1200,
O=C(CN(CCOc1ccc(-n2ccnc2)cc1)Cc1ccc2c(c1)OCO2)NCc1ccc(C(F)(F)F)cc1,1800,,
CCOC(=O)CN(CCOc1ccc(-n2ccnc2)cc1)Cc1ccc2c(c1)OCO2,1200,,

# The next lines start with results.
IC50 [1] [nM],IC50 [2] [nM],SMILES,further results
240,,c1cn(-c2ccc(OCCNCc3ccc4c(c3)OCO4)cc2)cn1,
640,,O=C(CN(CCOc1ccc(-n2ccnc2)cc1)Cc1ccc2c(c1)OCO2)NCc1ccc2c(c1)OCO2,
1700,,c1cn(-c2ccc(O[C@@H]3CCCN(Cc4ccc5c(c4)OCO5)C3)cc2)cn1,
52,590,c1cn(-c2ccc(OC3CCCN(Cc4ccc5c(c4)OCO5)C3)nn2)cn1 (stereo unspecified),
1600,,CC1CCCCN1CCCNC(=O)CN(CCOc1ccc(-n2ccnc2)cc1)Cc1ccc2c(c1)OCO2 (stereo unspecified),
> 10000,,c1cn(-c2ccc(O[C@@H]3CCN(Cc4ccc5c(c4)OCO5)C3)cc2)cn1,

# Source: ChEMBL document CHEMBL1147912, “1-(1,3-Benzodioxol-5-ylmethyl)-3-[4-(1H-imidazol-1-yl)phenoxy]-piperidine analogs as potent and selective inhibitors of nitric oxide formation” (Bioorg Med Chem Lett, 2007)
